Columns and labels:
[1] = tested on: J774; assay: Selectivity index, ratio of IC50 for COX1 in mouse J774 cells to IC50 for COX2 in mouse J774 cells; format: cell-based
[2] = target: T1, Prostaglandin G/H synthase 1 (Mus musculus, UniProt P22437); assay: Inhibition of COX1 in mouse J774 cells using arachidonic acid as substrate assessed as inhibition of PGE2 production incubated for 15 mins prior to substrate addition measured after 30 mins by radioimmunoassay; format: cell-based
T1 sequence (P22437 whole entry): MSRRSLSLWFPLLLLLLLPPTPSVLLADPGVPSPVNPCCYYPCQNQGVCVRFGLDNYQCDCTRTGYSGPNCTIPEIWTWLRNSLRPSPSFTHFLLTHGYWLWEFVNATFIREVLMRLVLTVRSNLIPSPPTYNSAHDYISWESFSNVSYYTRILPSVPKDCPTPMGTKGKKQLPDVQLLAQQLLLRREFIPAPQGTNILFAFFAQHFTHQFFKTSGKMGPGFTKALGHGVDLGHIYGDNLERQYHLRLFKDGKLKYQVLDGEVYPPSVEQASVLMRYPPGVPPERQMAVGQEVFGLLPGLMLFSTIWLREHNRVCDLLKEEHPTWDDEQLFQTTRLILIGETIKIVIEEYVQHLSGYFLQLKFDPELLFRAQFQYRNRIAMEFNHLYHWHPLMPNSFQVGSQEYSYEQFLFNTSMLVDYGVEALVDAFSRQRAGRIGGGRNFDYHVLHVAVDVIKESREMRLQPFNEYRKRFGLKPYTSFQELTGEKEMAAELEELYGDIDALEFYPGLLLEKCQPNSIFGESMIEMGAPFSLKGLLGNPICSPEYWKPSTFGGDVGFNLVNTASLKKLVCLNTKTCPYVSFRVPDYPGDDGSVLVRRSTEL
Summary of the method: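 J774 cells allowed to adhere 2 h at 37 °C, 5% CO2; medium swapped for FBS-free medium just before use. Pre-treatment with compounds (0.01–10 µM) for 15 min, then 30 min at 37 °C with 15 µM arachidonic acid to activate constitutive COX-1. Supernatant PGE2 by RIA; triplicate wells, mean of three experiments as % inhibition vs control; IC50 from sigmoidal variable-slope fit.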

[3] = tested on: Mus musculus; assay: Analgesic activity in Swiss albino mouse inflammatory pain model assessed as inhibition of acetic acid-induced writhing at 10 mg/kg, po administered 30 mins prior to acetic acid challenge relative to vehicle-treated control; format: functional
Summary of the method: (§1)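 Male Swiss albino mice (23–25 g), standard diet, water ad libitum, 23 ± 1 °C, 12 h light/dark cycle, randomised into groups. Compound or vehicle (suspended in 1% carboxymethylcellulose) given orally 30 min before ip 0.6% acetic acid. Writhes counted starting 5 min after injection. Reported as writhe count and % reduction versus vehicle-treated mice. Mean of 10 mice per group.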

[4] = target: T2, Prostaglandin G/H synthase 2 (Mus musculus, UniProt Q05769); assay: Inhibition of COX2 in mouse J774 cells assessed as inhibition of LPS-induced PGE2 production by radioimmunoassay; format: cell-based
T2 sequence (Q05769 whole entry): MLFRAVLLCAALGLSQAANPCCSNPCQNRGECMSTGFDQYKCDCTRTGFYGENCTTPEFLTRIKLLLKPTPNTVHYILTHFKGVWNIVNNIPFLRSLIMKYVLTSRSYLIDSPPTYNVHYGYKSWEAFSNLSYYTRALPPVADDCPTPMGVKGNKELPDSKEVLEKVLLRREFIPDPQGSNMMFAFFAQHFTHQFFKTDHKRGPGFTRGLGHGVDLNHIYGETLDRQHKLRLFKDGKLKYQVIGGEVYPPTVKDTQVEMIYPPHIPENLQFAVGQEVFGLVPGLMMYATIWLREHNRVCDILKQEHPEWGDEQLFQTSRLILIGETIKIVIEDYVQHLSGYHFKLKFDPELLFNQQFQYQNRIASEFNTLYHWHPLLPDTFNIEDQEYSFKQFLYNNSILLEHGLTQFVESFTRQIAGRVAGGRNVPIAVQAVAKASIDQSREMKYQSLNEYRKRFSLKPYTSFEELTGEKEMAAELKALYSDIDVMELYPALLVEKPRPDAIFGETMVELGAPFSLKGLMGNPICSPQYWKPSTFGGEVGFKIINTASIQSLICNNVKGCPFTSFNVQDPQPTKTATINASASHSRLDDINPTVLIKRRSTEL

[5] = target: T3, Prostaglandin G/H synthase 2 (Homo sapiens, UniProt P35354); parameters: species or system Blood
T3 sequence (P35354 whole entry): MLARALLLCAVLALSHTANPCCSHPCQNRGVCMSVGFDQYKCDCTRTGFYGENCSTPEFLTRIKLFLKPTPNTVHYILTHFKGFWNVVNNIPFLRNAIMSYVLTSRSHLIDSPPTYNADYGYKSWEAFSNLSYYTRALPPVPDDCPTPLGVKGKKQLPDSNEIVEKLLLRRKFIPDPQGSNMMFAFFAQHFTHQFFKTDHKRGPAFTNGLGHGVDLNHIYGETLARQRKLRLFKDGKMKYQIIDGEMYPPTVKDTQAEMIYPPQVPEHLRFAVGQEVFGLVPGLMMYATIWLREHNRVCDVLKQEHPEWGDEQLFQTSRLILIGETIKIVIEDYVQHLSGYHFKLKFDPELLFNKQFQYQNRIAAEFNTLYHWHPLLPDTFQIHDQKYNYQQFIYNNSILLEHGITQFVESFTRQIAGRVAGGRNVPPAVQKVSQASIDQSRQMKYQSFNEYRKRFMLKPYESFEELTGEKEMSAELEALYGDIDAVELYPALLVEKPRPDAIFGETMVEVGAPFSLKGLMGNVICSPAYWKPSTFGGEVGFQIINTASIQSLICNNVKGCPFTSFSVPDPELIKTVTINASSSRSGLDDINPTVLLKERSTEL

[6] = tested on: Mus musculus; assay: Analgesic activity in Swiss albino mouse inflammatory pain model assessed as inhibition of acetic acid-induced writhing at 20 mg/kg, po administered 30 mins prior to acetic acid challenge relative to vehicle-treated control; format: functional; summary of the method: as §1
[7] = tested on: Mus musculus; assay: Analgesic activity in Swiss albino mouse inflammatory pain model assessed as inhibition of acetic acid-induced writhing at 5 mg/kg, po administered 30 mins prior to acetic acid challenge relative to vehicle-treated control; format: functional; summary of the method: as §1
[8] = target: Prostaglandin G/H synthase 1 (Homo sapiens, UniProt P23219); format: tissue-based, Blood
[9] = organism: Homo sapiens; assay: Selectivity ratio of IC50 for platelet COX1 in human whole blood to IC50 for monocyte COX2 in human whole blood; format: tissue-based
[10] = tested on: Mus musculus; assay: Analgesic activity in Swiss albino mouse inflammatory pain model assessed as inhibition of acetic acid-induced writhing at 40 mg/kg, po administered 30 mins prior to acetic acid challenge relative to vehicle-treated control; format: functional; summary of the method: as §1
[11] = tested on: Mus musculus; assay: Analgesic activity in Swiss albino mouse inflammatory pain model assessed as inhibition of acetic acid-induced writhing at 1 mg/kg, po administered 30 mins prior to acetic acid challenge relative to vehicle-treated control; format: functional; summary of the method: as §1
[12] = target: T4, Prostaglandin G/H synthase 2 (Mus musculus) (UniProt Q05769); assay: Ratio of celecoxib IC50 to compound IC50 for COX2 in mouse J774 cells; format: cell-based
T4 sequence (whole entry): T2 sequence (Q05769 whole entry)
Summary of the method: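 The COX-2 IC50 was measured in J774 cells stimulated 24 h with E. coli LPS (10 µg/mL) with or without compound (0.01–10 µM). Supernatant PGE2 by RIA; triplicate wells, mean of three experiments; IC50 from a sigmoidal variable-slope fit. Celecoxib served as the reference for the index.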

Prostaglandin G/H synthase 1 (Homo sapiens, UniProt P23219), sequence (P23219 whole entry): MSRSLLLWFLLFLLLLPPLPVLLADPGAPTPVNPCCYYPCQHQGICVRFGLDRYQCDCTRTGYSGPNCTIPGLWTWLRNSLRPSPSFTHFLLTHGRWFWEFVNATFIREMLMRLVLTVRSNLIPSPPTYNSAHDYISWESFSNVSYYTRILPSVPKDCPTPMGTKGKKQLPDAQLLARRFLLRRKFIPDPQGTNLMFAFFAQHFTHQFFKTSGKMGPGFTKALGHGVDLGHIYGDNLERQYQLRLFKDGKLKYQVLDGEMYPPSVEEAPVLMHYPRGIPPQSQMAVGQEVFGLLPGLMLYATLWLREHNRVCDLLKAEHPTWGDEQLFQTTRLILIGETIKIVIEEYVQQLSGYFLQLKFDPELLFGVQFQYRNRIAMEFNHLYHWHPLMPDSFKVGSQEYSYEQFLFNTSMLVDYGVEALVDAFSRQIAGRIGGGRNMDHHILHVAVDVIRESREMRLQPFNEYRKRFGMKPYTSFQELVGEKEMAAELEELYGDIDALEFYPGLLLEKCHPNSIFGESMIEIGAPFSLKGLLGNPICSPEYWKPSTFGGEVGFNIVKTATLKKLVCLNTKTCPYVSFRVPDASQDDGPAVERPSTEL

Cc1c(/C=N\O)cc(-c2ccc(S(C)(=O)=O)cc2)n1-c1ccc(F)c(F)c1
Ratio IC50 [1]: > 62.5
IC50 [2]: > 10 µM
inhibition in vivo at 10 mg/kg [3]: 19%
IC50 [4]: 0.16 µM
IC50 [5]: 17.3 µM
inhibition in vivo at 20 mg/kg [6]: 27%
inhibition in vivo at 5 mg/kg [7]: 10%
IC50 [8]: 161 µM
Ratio IC50 [9]: 9.3

Cc1ccc(-c2cc(C(F)(F)F)nn2-c2ccc(S(N)(=O)=O)cc2)cc1 [CELECOXIB]
inhibition in vivo at 40 mg/kg [10]: 69%
inhibition in vivo at 10 mg/kg [3]: 57%
inhibition in vivo at 20 mg/kg [6]: 58%
inhibition in vivo at 5 mg/kg [7]: 50%
inhibition in vivo at 1 mg/kg [11]: 42%

Cc1c(C=O)cc(-c2ccc(S(C)(=O)=O)cc2)n1-c1cccc(F)c1
Ratio IC50 [1]: > 1050
IC50 [2]: > 10 µM
inhibition in vivo at 10 mg/kg [3]: 39%
IC50 [4]: 0.0095 µM
inhibition in vivo at 20 mg/kg [6]: 44%
Ratio IC50 [12]: 8

Cc1c(C#N)cc(-c2ccc(S(C)(=O)=O)cc2)n1-c1ccc(F)cc1
inhibition in vivo at 40 mg/kg [10]: 45%
IC50 [2]: > 10 µM
inhibition in vivo at 10 mg/kg [3]: 36%
inhibition in vivo at 20 mg/kg [6]: 33%
inhibition in vivo at 5 mg/kg [7]: 5%

Cc1c(C=O)cc(-c2ccc(S(C)(=O)=O)cc2)n1-c1ccc(F)cc1
inhibition in vivo at 40 mg/kg [10]: 31%
IC50 [2]: > 10 µM
inhibition in vivo at 20 mg/kg [6]: 30%
inhibition in vivo at 5 mg/kg [7]: 5%

Cc1c(C#N)cc(-c2ccc(S(C)(=O)=O)cc2)n1-c1ccc(F)c(F)c1
inhibition in vivo at 40 mg/kg [10]: 57%
Ratio IC50 [1]: > 454
IC50 [2]: > 10 µM
inhibition in vivo at 10 mg/kg [3]: 19%
IC50 [4]: 0.0022 µM
inhibition in vivo at 20 mg/kg [6]: 38%
Ratio IC50 [12]: 36
inhibition in vivo at 5 mg/kg [7]: 8%

Cc1c(/C=N\O)cc(-c2ccc(S(C)(=O)=O)cc2)n1-c1ccc(F)cc1
inhibition in vivo at 40 mg/kg [10]: 47%
Ratio IC50 [1]: > 27.8
IC50 [2]: > 10 µM
inhibition in vivo at 10 mg/kg [3]: 36%
IC50 [4]: 0.36 µM
inhibition in vivo at 20 mg/kg [6]: 41%
inhibition in vivo at 5 mg/kg [7]: 2%

Cc1c(C=O)cc(-c2ccc(S(C)(=O)=O)cc2)n1-c1ccccc1
inhibition in vivo at 40 mg/kg [10]: 30%
Ratio IC50 [1]: > 294
IC50 [2]: > 10 µM
inhibition in vivo at 10 mg/kg [3]: 23%
IC50 [4]: 0.034 µM
inhibition in vivo at 20 mg/kg [6]: 32%

Cc1c(/C=N\O)cc(-c2ccc(S(C)(=O)=O)cc2)n1-c1cccc(F)c1
inhibition in vivo at 40 mg/kg [10]: 45%
Ratio IC50 [1]: > 22.7
IC50 [2]: > 10 µM
inhibition in vivo at 10 mg/kg [3]: 32%
IC50 [4]: 0.44 µM
inhibition in vivo at 20 mg/kg [6]: 42%

Cc1c(C#N)cc(-c2ccc(S(C)(=O)=O)cc2)n1-c1ccccc1
inhibition in vivo at 40 mg/kg [10]: 59%
Ratio IC50 [1]: > 27.8
IC50 [2]: > 10 µM
inhibition in vivo at 10 mg/kg [3]: 28%
IC50 [4]: 0.36 µM
inhibition in vivo at 20 mg/kg [6]: 42%

Cc1c(C#N)cc(-c2ccc(S(C)(=O)=O)cc2)n1-c1cccc(F)c1
inhibition in vivo at 40 mg/kg [10]: 38%
Ratio IC50 [1]: > 769
IC50 [2]: > 10 µM
inhibition in vivo at 10 mg/kg [3]: 28%
IC50 [4]: 0.013 µM
IC50 [5]: 1.3 µM
inhibition in vivo at 20 mg/kg [6]: 33%
inhibition in vivo at 5 mg/kg [7]: 21%
IC50 [8]: 50.5 µM
Ratio IC50 [9]: 38.8

Cc1c(C=O)cc(-c2ccc(S(C)(=O)=O)cc2)n1-c1ccc(F)c(F)c1
inhibition in vivo at 40 mg/kg [10]: 60%
Ratio IC50 [1]: > 143
IC50 [2]: > 10 µM
inhibition in vivo at 10 mg/kg [3]: 53%
IC50 [4]: 0.07 µM
IC50 [5]: 14.8 µM
inhibition in vivo at 20 mg/kg [6]: 52%
inhibition in vivo at 5 mg/kg [7]: 50%
IC50 [8]: 71.4 µM
inhibition in vivo at 1 mg/kg [11]: 36%
Ratio IC50 [9]: 4.8

Cc1c(/C=N\O)cc(-c2ccc(S(C)(=O)=O)cc2)n1-c1ccccc1
inhibition in vivo at 40 mg/kg [10]: 57%
Ratio IC50 [1]: > 52.6
IC50 [2]: > 10 µM
inhibition in vivo at 10 mg/kg [3]: 27%
IC50 [4]: 0.19 µM
inhibition in vivo at 20 mg/kg [6]: 53%
inhibition in vivo at 5 mg/kg [7]: 13%
